Test results: ChEMBL document CHEMBL1157486, “2-Substituted-16-ene-22-thia-1alpha,25-dihydroxy-26,27-dimethyl-19-norvitamin D3 analogs: Synthesis, biological evaluation, and crystal structure” (Bioorg Med Chem, 2008)
Values joined by “and” are separate entries in the source; they are usually repeats but may differ in a detail not shown here. Equal entries are not always repeated.

Key:
[1] = molecular target: Vitamin D3 receptor (Homo sapiens) (UniProt P11473); test: Increase in human VDR-mediated transcriptional activity in african green monkey COS7 cells after 24 hrs by luciferase assay
Bone marrow cell = test: Effect on osteoclast formation in ddY mouse bone marrow cells co cultured with […] after 7 days
[2] = molecular target: T1, Vitamin D3 receptor (Rattus norvegicus) (UniProt P13053); test: Displacement of [3H]1-alpha,25-(OH)2D3 from rat recombinant VDR expressed in Escherichia coli BL21 (DE3)
T1 sequence (whole entry): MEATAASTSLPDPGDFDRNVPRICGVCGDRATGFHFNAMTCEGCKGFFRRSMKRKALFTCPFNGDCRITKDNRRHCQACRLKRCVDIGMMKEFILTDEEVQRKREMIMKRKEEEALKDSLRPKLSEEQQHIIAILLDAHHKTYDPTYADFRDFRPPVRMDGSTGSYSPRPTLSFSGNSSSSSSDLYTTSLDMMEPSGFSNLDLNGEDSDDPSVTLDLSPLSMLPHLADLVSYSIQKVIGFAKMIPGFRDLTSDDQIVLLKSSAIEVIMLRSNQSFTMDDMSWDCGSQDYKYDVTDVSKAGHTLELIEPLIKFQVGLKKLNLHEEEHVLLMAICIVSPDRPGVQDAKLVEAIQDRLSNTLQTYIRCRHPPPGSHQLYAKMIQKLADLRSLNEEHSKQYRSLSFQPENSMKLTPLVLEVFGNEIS
Outline: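 Rat VDR-LBD lysate (sonicated cells) diluted ~1000-fold in 50 mM Tris pH 7.5 with 100 mM KCl, 5 mM DTT, 0.5% CHAPS and BSA 100 µg/mL. Ligand in EtOH preincubated 1 h at room temperature, then [3H]1α,25-(OH)2D3 (~5000 dpm) added for 18 h at 4 °C. Free ligand removed with dextran-coated charcoal, and bound fraction counted by scintillation. At least twice in duplicate.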

[3] = Mus musculus, ddY, Bone marrow cell, 168 h

Structure (SMILES)	EC50 [1] [nM]	Activity [2]	further results
CCC(O)(CC)CSC(C)C1=CCC2/C(=C/C=C3/C[C@@H](O)[C@](C)(O)[C@H](O)C3)CCC[C@]12C (stereo partly specified)	1.9	–	–
CCC(O)(CC)CSC(C)C1=CCC2/C(=C/C=C3C[C@@H](O)C(=CCO)[C@H](O)C3)CCC[C@]12C (stereo partly specified) [listing 1 of 2 here]	0.085	–	–
CCC(O)(CC)CS[C@H](C)C1=CC[C@H]2/C(=C/C=C3C[C@@H](O)C(=CCO)[C@H](O)C3)CCC[C@]12C [listing 1 of 2 here]	0.029	–	–
CCC(O)(CC)CSC(C)C1=CCC2/C(=C/C=C3/C[C@@H](O)[C@H](OCCO)[C@H](O)C3)CCC[C@]12C (stereo partly specified)	0.027	–	EC50 (Bone marrow cell; bone marrow cell): 0.04 nM
CCC(O)(CC)CSC(C)C1=CCC2/C(=C/C=C3\C[C@@H](O)[C@](C)(O)[C@H](O)C3)CCC[C@]12C (stereo partly specified)	0.017	–	–
[H][C@@]12CC=C([C@@H](C)SCC(O)(CC)CC)[C@@]1(C)CCC/C2=C\C=C1/C[C@@H](O)[C@@](C)(O)[C@H](O)C1 (stereo partly specified)	4.5	–	–
[H][C@@]12CC=C([C@@H](C)SCC(O)(CC)CC)[C@@]1(C)CCC/C2=C\C=C1\C[C@@H](O)[C@@](C)(O)[C@H](O)C1 (stereo partly specified)	0.12	–	–
CCC(O)(CC)CSC(C)C1=CCC2/C(=C/C=C3C[C@@H](O)C(C)(O)[C@H](O)C3)CCC[C@]12C (stereo partly specified)	–	18% and 1%	–
CCC(O)(CC)CSC(C)C1=CCC2/C(=C/C=C3C[C@@H](O)C(=CCO)[C@H](O)C3)CCC[C@]12C (stereo partly specified) [listing 2 of 2 here]	0.026	–	–
CCC(O)(CC)CS[C@H](C)C1=CC[C@H]2/C(=C/C=C3C[C@@H](O)C(=CCO)[C@H](O)C3)CCC[C@]12C [listing 2 of 2 here]	0.2	–	–
CCC(O)(CC)CS[C@H](C)C1=CC[C@H]2/C(=C/C=C3C[C@@H](O)C(C)(O)[C@H](O)C3)CCC[C@]12C (stereo partly specified)	–	12% and 0.5%	–
C=C1/C(=C\C=C2/CCC[C@]3(C)[C@@H]([C@H](C)CCCC(C)(C)O)CC[C@@H]23)C[C@@H](O)C[C@@H]1O [CALCITRIOL]	–	100%	EC50 (Bone marrow cell; [3]): 2 nM

Further lines, with some results ahead:

EC50 [1] [nM]	Activity [2]	Structure (SMILES)	further results
–	6%	CCC(O)(CC)CS[C@H](C)C1=CC[C@H]2/C(=C/C=C3C[C@@H](O)C[C@H](O)C3)CCC[C@]12C	–
–	60%	CCC(O)(CC)CS[C@@H](C)C1=CC[C@H]2/C(=C/C=C3C[C@@H](O)C[C@H](O)C3)CCC[C@]12C	–
0.115	–	[H][C@@]12CC=C([C@@H](C)SCC(O)(CC)CC)[C@@]1(C)CCC/C2=C\C=C1\C[C@@H](O)[C@H](OCCO)[C@H](O)C1 (stereo partly specified)	EC50 (Bone marrow cell; bone marrow cell): 0.43 nM
0.024	–	[H][C@@]12CC=C([C@@H](C)SCC(O)(CC)CC)[C@@]1(C)CCC/C2=C\C=C1/C[C@@H](O)[C@H](OCCO)[C@H](O)C1 (stereo partly specified)	EC50 (Bone marrow cell; [3]): 0.22 nM
–	4%	CCC(O)(CC)CCS[C@H](C)C1=CC[C@H]2/C(=C/C=C3C[C@@H](O)C[C@H](O)C3)CCC[C@]12C	–
–	8%	CCC(O)(CC)CCCS[C@H](C)C1=CC[C@H]2/C(=C/C=C3C[C@@H](O)C[C@H](O)C3)CCC[C@]12C	–
0.0021	–	CCC(O)(CC)CSC(C)C1=CCC2/C(=C/C=C3\C[C@@H](O)[C@H](OCCO)[C@H](O)C3)CCC[C@]12C (stereo partly specified)	EC50 (Bone marrow cell; [3]): 0.035 nM
–	100%	CCC(O)(CC)CCS[C@@H](C)C1=CC[C@H]2/C(=C/C=C3C[C@@H](O)C[C@H](O)C3)CCC[C@]12C	–
–	100%	CCC(O)(CC)CCCS[C@@H](C)C1=CC[C@H]2/C(=C/C=C3C[C@@H](O)C[C@H](O)C3)CCC[C@]12C	–
